Measurements taken from ChEMBL document CHEMBL4184225, “Discovery of selective 2,4-diaminoquinazoline toll-like receptor 7 (TLR 7) agonists” (Bioorg Med Chem Lett, 2018).

Organism: Homo sapiens
Experiment: Selectivity index, ratio of MEC for agonist activity at human TLR8 expressed in HEK293 cells to MEC for agonist activity at human TLR7 expressed in HEK293 cells as
Type: cell-based
Summary of the method: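 Ratio of TLR8 to TLR7 LEC from HEK293 NFκB-luciferase reporter assays. Cells were transiently transfected with TLR7 or TLR8 construct plus NFκB-luc and treated with compound for 6 h at 37°C. LEC is the lowest concentration with signal at least two-fold above the assay SD, from quadruplicate dose-response curves.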

CCCCOc1nc(N)c2c(n1)N(Cc1cccc(CN3CCCC3)c1)CC(=O)N2
Ratio: 30
